Screening results: PubChem, SRMLSC
This is one part of a sample in which hits are shown more often than they occur.
Lung fibro prol = antiproliferative effect on LL 47 fibroblasts – human, LL 47 cells, CellTiter-Glo luminescence, primary screen; hit rate 1.1% among 85,000; viability, % at 10 µM; LL 47 human lung fibroblast viability, ATP luminescence; active compounds read low;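 active = viability at or below 50% in the single dose screen; inactive = viability above 50%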;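 also: compound exposure lasted 72 h before the ATP readout; 100% = median luminescence of untreated cell-only wells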
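Test system: LL 47 human lung fibroblasts / Quantity: 1,150 cells in each well / Medium: IMEM growth medium with 15% fetal bovine serum / Incubation: 72 h compound exposure at 37 °C after overnight plating / Detection: CellTiter-Glo luminescence measuring cellular ATP / Read-out: % viability versus median cells-only luminescence / Benchmarks: cell-only wells, no compound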
HUVEC inhibit = inhibitors of HUVEC proliferation, primary screen, cell-based, 384-well; CellTiter-Glo luminescence, 72 h; active compounds read low; viability, % at 10 µM (by protocol); hit rate 1.1% among 86,000;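 active = viability at or below 30%; inactive = viability above 30%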;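 also: 100% = median luminescence of DMSO-only cell control wells on each plate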
H69AR inhibit = proliferation blockers of H69AR lung cancer cells, primary screen, cell-based, human, 86K library; hit rate 6% among 85,000; AID 598, 2007; viability, % at 10 µM; H69AR lung tumor viability, ATP luminescence, 72 h; active compounds read low;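 active = viability at or below 40%; inactive = viability above 40%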;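 also: multidrug resistant small cell line overexpressing MRP-1 efflux transporter; 100% = mean luminescence of untreated control wells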
bCat KO growth = primary screen for growth suppressors in beta-catenin knockout HCT116 cells (colon tumor, human); HCT116 beta-catenin knockout viability, CellTiter-Glo, 60 h; active compounds read low; viability, % at 10 µM; hit rate 1.5% among 140,000; AID 818, 2007;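 active = viability at or under a set limit, the compound median less 4 SD, cut at about 6% in these data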;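 also: 0% = Hyamine 1622 control at 20 µM and 100% = untreated cell control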
HCT116 PTEN-null = growth suppression of PTEN-null HCT116, primary screen, cell-based, CellTiter-Glo; HCT116 PTEN-null viability, 60 h; active compounds read low; viability, % at 10 µM; hit rate 1.2% among 140,000; AID 827, 2007;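 active = viability at or below a set limit, 4 SD under the median of all tested compounds, cut at about 3.7% in these data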;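 also: PTEN knockout HCT116 line with beta catenin targeted HCT116 as companion control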
Numbers without * were called inactive; nt = not tested or not shown.

SMILES | Lung fibro prol | HUVEC inhibit | H69AR inhibit | bCat KO growth | HCT116 PTEN-null
CC(C)=N/N=C1/NC(=O)C(CC(=O)Nc2cc(Cl)ccc2C)S1 (stereo unspecified) | nt | nt | nt | 100 | 93
COc1ccc(CC(=O)N2CCC(Nc3nc4ccccc4n3Cc3ccc(F)cc3)CC2)cc1 | 89 | 71 | 21* | 76 | 70
c1ccc(SCCOCCN2CCc3ccccc3C2)cc1 | nt | nt | nt | 74 | 75
Cc1nc(NC(=O)CSc2nc3cccnc3n2Cc2ccccc2)sc1C | 51 | 33 | 18* | 76 | 89
COc1ccc(C(=O)Nc2ccccc2C(=O)N(Cc2ccco2)C(C(N)=O)C(C)C)cc1 (stereo unspecified) | 42* | 64 | 5.6* | 1.1* | 1.0*
O=C(N/N=C/c1sc2ccccc2c1O)c1ccccc1 | nt | nt | nt | 4.0* | 3.7*
Cc1onc(-c2ccccc2)c1C(=O)Nc1ccccc1N1CCOCC1 | 92 | 84 | 31* | 84 | 86
O=C(/C=C/c1ccccc1)c1ccccc1 | 86 | 78 | 1.5* | 2.1* | 2.0*
O=C(CCCn1c(=O)[nH]c2cc(Cl)ccc2c1=O)NCCC1=CCCCC1 | 119 | 88 | 87 | 96 | 102
CCC/C(O)=C1\C(=O)CC(C)(C)CC1=Nc1ccc(OC)cc1OC | 57 | 60 | 21* | 19 | 22
Cc1ccc(Nc2nc(N)c([N+](=O)[O-])c(NCc3ccco3)n2)cc1C | nt | nt | nt | 38 | 38
O=C(c1nnc(Cc2ccc(Cl)cc2)o1)N1CCc2ccccc2C1 | 106 | 109 | 105 | 1.1* | 0.6*
CN(C(=O)COc1ccccc1C(=O)NCCOc1ccccc1)c1ccccc1 | nt | nt | nt | 3.5* | 3.5*
COc1ccc(OC)c(-c2nc3cc4ccccc4cc3nc2-c2ccccc2)c1 | nt | nt | nt | 68 | 61
CCCN1C(=O)C(O)(CC(=O)c2ccc3c(c2)OCCO3)c2ccccc21 (stereo unspecified) | 95 | 96 | 17* | 31 | 41
COc1ccc2[nH]c(O)c(N=O)c2c1 | nt | nt | nt | 90 | 95
Cc1cccc(Cn2nnc3c2C(=O)c2ccccc2C3=O)c1 | 70 | 3.4* | 13* | 4.5* | 3.0*
c1ccc(N2CCN(c3nc(NCc4ccco4)c4ccccc4n3)CC2)cc1 | nt | nt | nt | 2.4* | 3.1*
O=C(NC(NC(=S)Nc1ccc(Cl)cc1Cl)C(Cl)(Cl)Cl)c1cccc([N+](=O)[O-])c1 (stereo unspecified) | nt | nt | nt | 4.1* | 3.3*
CC1(C)CC(=O)C2=C(C1)OC(N)=C(C#N)C21C(=O)N2CCCc3cccc1c32 (stereo unspecified) | 100 | 108 | 91 | 96 | 97
Cc1ccc(-c2cc3c(nn2)-c2ccccc2C3=O)cc1 | 47* | 58 | 12* | nt | nt
O=C(NNS(=O)(=O)c1cc(Cl)cc(Cl)c1)c1sccc1-n1cccc1 | nt | nt | nt | 80 | 92
O=C(CCc1ccc(S(=O)(=O)N2CCOCC2)cc1)Nc1nc(COc2ccccc2)cs1 | nt | nt | nt | 49 | 38
Cc1ccc2[nH]c(=O)c(C(c3nnnn3C3CCCC3)N(Cc3cccnc3)Cc3ccco3)cc2c1 (stereo unspecified) | 90 | 80 | 62 | 74 | 69
O=[N+]([O-])c1ccc(NC(=S)NCCc2ccc(Cl)cc2)cc1 | nt | nt | nt | 3.5* | 2.9*
SMILES | Lung fibro prol | HUVEC inhibit | H69AR inhibit | bCat KO growth | HCT116 PTEN-null
Brc1cc(Br)c2ncnc(N3CCCCC3)c2c1 | 16* | 8.9* | 1.7* | 5.8* | 10
CCCCNC(=O)/C(C#N)=c1\s/c(=C\c2ccccc2OC(F)F)c(=O)n1CCCOC | nt | nt | nt | 92 | 86
CCN(CC)c1ccc2cc(C(=O)Nc3ccccn3)c(=O)oc2c1 | 96 | 94 | 93 | 99 | 100
COCCCNC(=O)c1ccc(Cn2c(=O)c3ccccc3n(Cc3cc(C)ccc3C)c2=O)cc1 | 89 | 58 | 39* | 84 | 80
CCC1(C)Cc2c(sc3nc(NN)n(C)c(=O)c23)CO1 (stereo unspecified) | 89 | 77 | 12* | 37 | 60
Cc1ccnc(NC(=S)NC(=O)/C=C/c2ccc(Cl)cc2)c1 | nt | nt | nt | 81 | 92
CCOC(=O)COc1ccccc1/C=C\[N+](=O)[O-] | nt | nt | nt | 79 | 86
c1ccc2c(c1)CCCC2C1=NCCN1 (stereo unspecified) | 101 | 107 | 100 | 0.8* | 0.8*
CCOc1cc2[nH]c(=O)n(CCCCCC(=O)NCc3ccco3)c(=O)c2cc1OCC | 98 | 59 | 95 | 105 | 89
CCC(C)NC(=O)CCSc1ccc(C)cc1 (stereo unspecified) | nt | nt | nt | 95 | 90
CN(C)S(=O)(=O)c1cccc(N=c2scc(-c3ccc4c(c3)NC(=O)CO4)n2CC2CCCO2)c1 (stereo unspecified) | 93 | 64 | 34* | 17 | 23
CC1Cc2ccccc2N1C(=O)c1nn(C)cc1Br (stereo unspecified) | nt | nt | nt | 94 | 90
O=c1cc(CN2CCN(C/C=C/c3ccccc3)CC2)c2cc(O)c(-c3ccccc3)cc2o1 | nt | nt | nt | 59 | 57
Cc1onc(-c2ccccc2)c1C(=O)N1CCc2ccccc21 | nt | nt | nt | 80 | 98
COc1ccccc1C1C(C(C)=O)=C(C)N=c2s/c(=C\c3cc(OC)c(OC)c(OC)c3)c(=O)n21 (stereo unspecified) | 93 | 80 | 30* | 81 | 74
Cc1c(C(=O)C(=O)N2CC=C(c3ccccc3)CC2)c2ccccc2n1C | nt | nt | nt | 17 | 18
COc1ccc(C(=O)c2c(C)c3cc(C)ccc3n2CC(O)CN2CCOCC2)cc1 (stereo unspecified) | nt | nt | nt | 69 | 64
Cc1nc(C)c(-c2csc(Nc3cccnc3)n2)s1 | 31* | 66 | 50 | 85 | 69
COc1ccccc1NC(=O)c1cc2ccccc2o/c1=N\O | 97 | 67 | 53 | 4.5* | 2.7*
COc1ccc(C2OC34CCCCC3C(C#N)(C#N)C2(C#N)C(=N)O4)cc1 (stereo unspecified) | 90 | 96 | 34* | 93 | 91
COC(=O)c1sc(NC(=O)C2CCCCC2C(=O)O)c(C(=O)OC)c1C (stereo unspecified) | nt | nt | nt | 94 | 93
CN1CCN(CCC(=O)N2c3ccccc3Sc3ccc(Cl)cc32)CC1 | 90 | 92 | 86 | 80 | 75
CCOC(=O)Cc1cc(=O)n2[nH]c(-c3ccccc3)cc2n1 | 100 | 93 | 107 | 91 | 92
Cn1c(N)c(C(=O)c2ccc(F)cc2F)c(=O)n(C)c1=O | nt | nt | nt | 95 | 92
COc1ccc(C(C)=O)cc1CSc1nnc(-c2ccc(Cl)cc2)n1-c1ccccc1 | nt | nt | nt | 62 | 59
CCCCn1c(CCC)nc([N+](=O)[O-])c1Sc1ccc(Cl)cn1 | 72 | 77 | 2.4* | 16 | 14
O=C(Nc1ccc(F)cc1)c1nc[nH]c1C(=O)Nc1ccc([N+](=O)[O-])cc1 | nt | nt | nt | 1.3* | 1.4*
O=C(NCCC1=CCCCC1)C1CCN(S(=O)(=O)c2ccc(Br)s2)CC1 | nt | nt | nt | 70 | 71
COCCOC(=O)c1[nH]c2c(c1C)C(=O)CC(c1ccccc1)C2 (stereo unspecified) | 56 | 43 | 39* | 17 | 20
CC(C)(/C=N/O)/[N+]([O-])=C/C=[N+](\[O-])C(C)(C)/C=N/O | 92 | 96 | 89 | 99 | 101
